According to ChEMBL document CHEMBL4513216, “Probing the Open Global Health Chemical Diversity Library for Multistage-Active Starting Points for Next-Generation Antimalarials” (ACS Infect Dis, 2020):

Experiment: Toxicity liver stage against HepG2, at 10uM
Format: cell-based
Design: test concentration 10 uM, cell line HepG2-A16-CD81EGFP
Conditions: human, HepG2-A16-CD81EGFP cells; read-out: INHIBITION
How it was run: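 Uninfected HepG2-A16-CD81EGFP cells, 3 × 10^3 per well, 1536-well, plated on prespotted compound at 10 μM final, parasite-free screening media added to match infected plates; puromycin 10 μM positive, DMSO 0.5% negative; run in parallel with 48 h PbLuc assay at 37 °C, 5% CO2; viability by CellTiter-Glo luminescence, normalized to controls.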

Row | Compound | cytotoxicity at 10 µM [%]
1 | Cc1cc(C(=O)NC2CCN(c3ncccc3C#N)CC2)no1 | -7.25
2 | CC(O)CN1CC2(CCC1=O)CCN(C(=O)c1cnn(C)c1)CC2 (configuration not stated) | 3.74
3 | CN1CC(c2ccccc2)CC2(CCN(Cc3ncc[nH]3)CC2)C1 (configuration not stated) | -1.21
4 | CC(=O)Nc1nc(C(=O)NCc2ccc(N3CCCCC3)cc2)cs1 | -2.75
5 | CC(C)Nc1ccc2nc(C3CCN(C(C)C)CC3)nn2c1 | -20.4
6 | Cc1cc(C(=O)N2CCc3nc(C4CCCCN4)ncc3C2)cs1 (configuration not stated) | -22.4
7 | CN(Cc1cc[nH]n1)C(=O)C1CC(=O)N(Cc2ccncc2)C1 (configuration not stated) | 1.59
8 | O=C(NCc1cc[nH]n1)NC1CCCN(c2ncccn2)C1 (configuration not stated) | -2.26
9 | O=C(C1CC=CC1)N1Cc2nccn2CC(CN2CCCC2)C1 (configuration not stated) | -86.5
10 | COc1cccc(CN(C)Cc2nc(C(C)C)no2)c1 | -43.6
11 | CC(=O)NCc1nnc2n1CCN(c1ncnc3c1CCC3)CC2 | 13
12 | CCS(=O)(=O)N1CCC2(CN(C(=O)c3cn(C)cn3)C2)C1 | 6.4
13 | CN(Cc1cc(C(C)(C)C)n[nH]1)Cc1c[nH]nc1-c1ccc(F)cc1 | -4.83
14 | Cc1nc(CN(C)C2CCCN(c3ccccc3)C2)no1 (configuration not stated) | -6.9
15 | Cc1ncsc1CN1CCOC(C)(C(=O)N2CCOCC2)C1 (configuration not stated) | -1.95
16 | O=C(NCC1(O)CCCCC1)c1coc(COc2cccc(F)c2)n1 | -136
17 | COc1cccc(CNC(=O)c2nc3c(s2)CCN(C(C)=O)CC3)c1 | -77.4
18 | CC(C)CNC(=O)CNC(=O)NCC(O)c1ccc2ccccc2c1 (configuration not stated) | -2.52
19 | COCCOCC(=O)Nc1ccc(C)cc1Cl | 1.85
20 | O=C(CN1CCCCCC1)N1CCc2nnc(C3CCCNC3)n2CC1 (configuration not stated) | -5.56
21 | O[C@@H]1CN(Cc2cccc(F)c2)CC[C@H]1NCc1ccccn1 | -1.6
22 | Cc1cccc(CN2CCCC3(CCC(=O)N3CCN(C)C)CC2)n1 (configuration not stated) | -0.891
23 | O=C(c1ccncc1)N1CCCC(C2=Nc3ccccc3S(=O)(=O)N2)C1 (configuration not stated) | 4.26

Row | Compound | cytotoxicity at 10 µM [%]
24 | CS(=O)(=O)NCc1nnc2n1CCN(Cc1cccs1)CC2 | -71.7
25 | O=C(N1CCOCC1)N1CCC2(CCNC2)C1 (configuration not stated) | -2.89
26 | Cc1cccc(-c2nc(CN3CCc4cnc(C)nc4C3)no2)c1 | -8.42
27 | Cc1cc(C(=O)N2CCCS2(=O)=O)c(C)o1 | -11.1
28 | COc1ccccc1C(=O)N1CC(=O)N(CC2CC2)CC(O)C1 (configuration not stated) | 5.99
29 | CCC(O)CN1CCN(C(=O)c2ccc(N(C)C)nn2)CC1 (configuration not stated) | -6.83
30 | Cc1cc(C2CCCN(CCCNS(C)(=O)=O)C2)n[nH]1 (configuration not stated) | -5.2
31 | Cc1noc(C)c1CN1CCN(C)c2ncccc2C1 | -77
32 | CN(C)C(=O)Cn1ccc2cc(NC(=O)N3CCSCC3)ccc21 | 5.25
33 | Cc1cc(C)nc(NCc2cc3n(n2)CCCN(C(=O)C2CCC2)C3)n1 | -120
34 | Cc1csc(CNC(=O)N2CCCC(c3nncn3C)C2)n1 (configuration not stated) | -18.3
35 | CC(C)[C@@H](N)C(=O)NCc1cccnc1N1CCc2ccccc2C1 | 11
36 | CCN(Cc1cc(Cl)ccc1OC)Cc1ncnn1CC | 3.9
37 | CC(C)(C)CC(=O)NS(=O)(=O)c1ccc(C#N)cc1C(F)(F)F | -12.3
38 | CC(Cn1ccnc1)NC1CCN(Cc2cccc(O)c2)CC1 (configuration not stated) | -4.21
39 | CCc1cc(C(F)(F)F)c2c(C3CCCN(C(=O)COC)C3)noc2n1 (configuration not stated) | -17.6
40 | O=C1CC[C@H]2[C@H](CCN2c2ncc(F)cn2)N1c1ccccc1 | 5.86
41 | Cc1[nH]c(=O)sc1S(=O)(=O)N1CCCC1C(=O)NC1CC1 (configuration not stated) | 5.36
42 | COc1ccc(C(=O)NS(=O)(=O)c2ccc(CNC(C)=O)s2)cc1 | 1.81
43 | O=C(CSCc1ccncc1)NCc1csc(Br)c1 | -6.57
44 | O=C(NCCC1=CCCCC1)NCc1nnc2n1CCC2 | -5.6
45 | Cc1cc(CN2C[C@@H]3COC[C@H](C(=O)N4CCCCO4)[C@@H]3C2)oc1C | -74.1
46 | CNS(=O)(=O)c1ccsc1C(=O)OC | 7.54

Row | Compound | cytotoxicity at 10 µM [%]
47 | CC(CNc1cncc(-n2cccn2)n1)N(C)c1ccccc1 (configuration not stated) | -4.48
48 | CC(C)(C)OCCN1CCCC1c1nc(Cc2ccc(F)cc2)no1 (configuration not stated) | -7.1
49 | CC(C)c1ccc(C2(C(=O)NCCS(N)(=O)=O)CCC2)cc1 | -2
50 | Cc1ccc(OCCC(=O)NC2CCc3nccn3C2)cc1 (configuration not stated) | -8.15
51 | CCCn1ccnc1CNC(=O)C1COc2cc(OC)ccc2C1 (configuration not stated) | 1.61
52 | O=c1cc(C2CCNCC2)nc(CCc2ccccn2)[nH]1 | -0.226
53 | CC(C)CNC(=O)c1c(-n2cnnn2)sc2c1CCC2 | -4.56
54 | CN(C)C1CCN(C(=O)c2cc3c(s2)CCN3C(=O)C2CC2)CC1 | 9.61
55 | O=S(=O)(c1cccs1)N1CCCC2(COCCN(c3cccnc3)C2)C1 (configuration not stated) | -78.5
56 | Fc1ccc2c(c1)nc1n2[C@@H](CNCc2nccs2)COC1 | 1.07
57 | O=c1cc(CN2CCC(CCc3ccc(O)cc3)CC2)[nH]c(=O)[nH]1 | -0.885
58 | CC(C)CN1CC(C(=O)NCCNc2ncccn2)CC1=O (configuration not stated) | -23
59 | Cc1cnn(C2(C(=O)O)CCN(c3ccncc3F)CC2)c1 | -1.94
60 | O=C(c1cncs1)N1CCCC1c1ccn[nH]1 (configuration not stated) | -11.9
61 | CCn1cc(NC(=O)NCC(O)CN2CCc3ccccc3C2)cn1 (configuration not stated) | -4.33
62 | CO[C@@H]1CCN(C(=O)c2cnoc2C)[C@H]1Cc1ccccc1 | -72.3
63 | Cc1ccccc1-n1ncc(C(C)N)c1C (configuration not stated) | -8.23
64 | Cc1nn(CC(=O)Nc2cccc(F)c2)c(N)c1C#N | 17.9
65 | Cc1ccc(CN2C[C@@H]3CC[C@H]2CN(Cc2[nH]cnc2C)C3)o1 | -6.81
66 | CN1CCN(C[C@@H]2CN(C(=O)c3ccccc3C#N)C[C@@H]2CO)CC1 | -24.7
67 | Cc1ncoc1C(=O)N1CCOC(CC2CCCCC2)C1 (configuration not stated) | -1.33
68 | CN(C)C(CNS(=O)(=O)c1cc(F)ccc1F)c1cccn1C (configuration not stated) | 1.33
69 | O=C(COC1CCCCC1)Nc1ccn(Cc2cccnc2)n1 | 5.17

Row | Compound | cytotoxicity at 10 µM [%]
70 | CNC(=O)CN1CC[C@H]2CN(C(=O)c3cc[nH]n3)C[C@H]2C1 | 0.53
71 | CCNC(=O)CN(CC)C(=O)Cc1csc(C(C)C)n1 | 1.29
72 | O=C1[C@H]2CN(Cc3ccc(F)cc3)C[C@H]2CN1c1cncnc1 | -2.32
73 | CN(Cc1ccc2c(c1)OCCO2)Cc1nnnn1-c1ccccc1 | 20.5
74 | Cc1cc(C(=O)NCC(C)C)nn1C | -0.971
75 | COCCN(Cc1cccnc1)S(=O)(=O)c1cccc(F)c1F | -1.89
76 | COc1ccc(Cl)cc1C(=O)NCC1CCN(C(=O)c2ccoc2)CC1 | 10.1
77 | c1cnc(N2CCO[C@@H]3CN(Cc4ccoc4)C[C@@H]3C2)nc1 | -1.36
78 | CCCSCC(=O)N1CCCC(CO)(CCC)C1 (configuration not stated) | 4.86
79 | c1cnc(NCC2Cn3nnc(-c4ccsc4)c3CO2)nc1 (configuration not stated) | -73.3
80 | CCc1nc(CN2CCCC2C(=O)NC2CC2)cs1 (configuration not stated) | -4.63
81 | Cc1cccn2c(=O)cc(OC(=O)c3ccccc3Cl)nc12 | 10.7
82 | Cc1cc(F)ccc1CN1CCC(O)(CN2CCCCC2)C1 (configuration not stated) | 14.8
83 | Cc1cccc(CN2CCN(c3ncnc4[nH]ccc34)CC2CCO)n1 (configuration not stated) | 10.8
84 | COCCN1C(=O)[C@@H]2CC[C@H]1CN(c1nccc(C)n1)C2 | 9.73
85 | CC(C)C(O)C(=O)N1CCC2(CC1)c1nc[nH]c1CCN2S(C)(=O)=O (configuration not stated) | -0.232
86 | COc1ccc(C(=O)N2CC(=O)N(CC3CC3)CC(O)C2)cc1 (configuration not stated) | 4.77
87 | CO[C@H]1CCN(Cc2ccoc2)C[C@@H]1Cc1ccccc1 | -11.9
88 | COCCNCc1cc2c(C)cc(C)cc2n2c(=O)n(C)nc12 | -10.3
89 | CN(C)Cc1cn2c(n1)CN(C1CCOC1)CC2 (configuration not stated) | 6.43
90 | CNC(=O)CC1CC2(CCN(CC3CC3)CC2)Oc2ccccc21 (configuration not stated) | -0.0368
91 | CCCc1cnc(C)nc1NCCc1nc(C)cc(=O)[nH]1 | -5.1
92 | Cc1nccc(N[C@H]2CN(C(=O)CN3CCOCC3)C[C@@H]2C(C)C)n1 | -7.92

Row | Compound | cytotoxicity at 10 µM [%]
93 | CNc1ncc(CN2CCC(CCc3ccccc3)CC2)cn1 | 5.19
94 | Cc1nn(CCC(=O)N(C)Cc2c(Cl)cnn2C)cc1Br | 1.29
95 | N#Cc1ccc(C(=O)N2CC[C@H]3[C@H]2CCN3CC2CCOCC2)cc1 | -5.19
96 | Cc1cc(C(C)NC(=O)c2c[nH]c(=O)c(Cl)c2)c(C)o1 (configuration not stated) | 12.5
97 | COCC1CN(C(=O)c2ccoc2)Cc2cnn(CC3CCOCC3)c21 (configuration not stated) | 2.77
98 | Cc1cc2cc(CNC3CCN(CC4CCOC4)CC3)oc2cc1C (configuration not stated) | -8.14
99 | Cc1ccc(NC(=O)Cn2ccc3c(=O)n(C)ccc32)cc1F | -2.74
100 | Cc1cccc2c1ccn2CCC(=O)O | 7.47
101 | Cc1noc(C2CCCN(C(=O)c3cc(Cl)ccc3F)C2)n1 (configuration not stated) | 2.66
102 | Cc1ccc(CN(CC(=O)NC2CCOCC2)c2ccc(F)cc2)o1 | 1.55
103 | O=S(=O)(c1c(Cl)nc2sccn12)N1CCCC2(CCNC2)C1 (configuration not stated) | 8.64
104 | O=C(NCCn1ccnc1)c1cncc(Br)c1 | 17.7
105 | CCOC(=O)c1cnn(-c2cc(Oc3ccccc3C)ncn2)c1N | 15.8
106 | Cc1cnn(CC2CN(c3nc4ccccc4o3)CCO2)c1 (configuration not stated) | -16.5
107 | Cn1cc(CN2CCC[C@]3(C(=O)O)CN(c4ncccn4)C[C@@H]3C2)cn1 | 4.89
108 | NC(=O)c1cncc(N2CCN(Cc3ccc(F)cc3Cl)CC2)n1 | 11.8
109 | CS(=O)(=O)NC1CCCN(C(=O)COCc2ccccc2)C1 (configuration not stated) | -5.28
110 | CC(CCc1ccccc1F)C(=O)NS(=O)(=O)CC1CC1 (configuration not stated) | -5.36
111 | Cc1cnn(CC2CCCN2CC(=O)NC2CCOCC2)c1 (configuration not stated) | -16
112 | Cc1nc(C)c(CC(=O)Nc2ncc(C)s2)c(=O)[nH]1 | -5.49
